ANO1 block: blocks the mouse calcium-activated chloride channel TMEM16A | AID 588511 | 310,000 tested, 1.2% active | normalized B-score (activity score, 25-100; higher = stronger inhibition) at 10 µM | HEK293 TMEM16A/YFP iodide influx fluorescence, ionomycin | Q8BHY3;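 active = ratio plate-corrected score three or more library SD toward inhibition, starting fluorescence score within five deviations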;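 also: score derived from kinetic fluorescence span divided by baseline fluorescence per well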
beta cell repl: MIN6 beta-cell proliferation induction; 330,000 tested, 0.29% active; MIN6 cells proliferation, ATPlite luminescence, 48 h; cells starved in 0.2% serum; 100% = growth in 10% serum; AID 2380; proliferation, % at 10 µM;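 active = compounds whose signal lies at least 3.5 SD above the mean of all wells on their plate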;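 also: 0% = DMSO-treated cells in low-serum medium and 100% = 10% serum control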
TMEM16A act: mouse TMEM16A channel activation, primary screen; Q8BHY3; HEK293 TMEM16A/YFP-H148Q/I152L, iodide quench fluorescence; hits give low values; B-score at 10 µM; 340,000 tested, 0.3% active;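 active = fluorescence-ratio B-score plate-corrected deviation score at least 3 library SD below zero, with starting fluorescence score within 5 deviations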;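 also: channel opened by trigger with iodide after compound preincubation; score built on the fluorescence ratio of max minus min over baseline; more negative score means more quench and so TMEM16A activation or potentiation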
MC4R ag barr: agonists of human melanocortin 4 receptor (MC4R) beta-arrestin | AID 540308 | activation, % at 8.9 µM | 360,000 tested, 0.98% active | U2OS MC4R beta-arrestin complementation, luminescence; percent of melanotan II response, DMSO zero | P32245;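 active = activation above a per-plate cutoff, the mean activation of sample wells on that plate plus 3 SD, cut at about 8% in these data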
Target sequence (P32245 whole entry, looked up): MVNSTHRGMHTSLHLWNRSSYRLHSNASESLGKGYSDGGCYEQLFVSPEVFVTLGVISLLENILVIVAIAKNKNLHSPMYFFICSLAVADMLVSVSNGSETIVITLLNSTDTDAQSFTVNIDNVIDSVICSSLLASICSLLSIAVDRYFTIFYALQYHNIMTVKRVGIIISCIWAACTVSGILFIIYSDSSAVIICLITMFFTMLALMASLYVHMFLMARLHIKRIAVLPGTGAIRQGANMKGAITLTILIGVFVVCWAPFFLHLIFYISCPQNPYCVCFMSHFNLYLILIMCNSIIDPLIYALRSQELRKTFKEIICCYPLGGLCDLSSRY
m5-HT2A agonist: agonists of mouse serotonin 5-HT2A receptor (HTR2A). P35363. CHO-K1 mHTR2A beta-arrestin complementation, luminescence; percent of 30 µM serotonin response. activation, % at 7.6 µM. 360,000 tested, 0.66% active. AID 624169;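 active = activation above a run cutoff, the mean activation of all tested compounds plus 3 SD, cut at about 14% in these data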;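 also: 0% = plate median of compound wells and 100% = 30 µM serotonin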
MC4R antag cAMP: blocks human MC4R cAMP signaling; P32245; MC4R-expressing cells, MTII-stimulated cAMP, LANCE TR-FRET; inhibition, % at 6.5 µM; 360,000 tested, 0.48% active; AID 540295;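 active = inhibition above its plate's cutoff, the mean of tested wells on that plate plus 3 SD, cut at about 29% in these data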;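 also: 0% = Melanotan II alone and 100% = Melanotan II plus saturating MCL0020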
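material = U2OS cells stably expressing human melanocortin 4 receptor (MC4R) | also added = Melanotan II challenge | dosing = single nominal compound dose of 6.5 µM | detection = TR-FRET with Eu-cAMP and labeled anti-cAMP, 671 nm | replication = singlicate | timing = compound 30 min, challenge 1 h, detection 1 h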
MOR ag counter: OPRM1 agonism in mouse HTR2A counterscreen; shares compounds with m5-HT2A agonist; U2OS OPRM1 beta-arrestin PathHunter, luminescence; DMSO 0%, DAMGO 9.3 µM 100%; activation, % at 9.3 µM; 2,300 tested, 5.3% active; AID 624380;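 active = mean activation above the mean of DMSO-only wells plus 3 SD, cut at about 0.5% in these data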
HTR2A ag conf: confirmation of mouse HTR2A serotonin receptor agonists; shares compounds with m5-HT2A agonist; CHO-K1 PathHunter beta-arrestin recruitment, luminescence; DMSO 0%, 30 µM serotonin 100%; activation, % at 7.6 µM; 2,300 tested, 19% active; AID 624381;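 active = mean activation across triplicates above the hit threshold derived in the original primary screen, cut at about 15% in these data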
Active calls of the source: *; i = inactive; . = no result shown. An excerpt weighted towards active compounds, which were near 3.4% of everything screened.

SMILES | ANO1 block | beta cell repl | TMEM16A act | MC4R ag barr | m5-HT2A agonist | MC4R antag cAMP | MOR ag counter | HTR2A ag conf
COc1ccc(CN2C(=O)C(CC(=O)NCc3cccc4ccccc34)CC(C(=O)N(C(C)C)C(C)C)=C2C)cc1 (centres undefined) | . | . | . | . | 2 | . | . | .
O=C(Cc1ccc(NC(=O)C2CCCN(C(=O)C3CC3)C2)cc1)Nc1cccc(C(=O)N2CCCC2)c1 (centres undefined) | . | . | . | -1 | 15* | -8 | -1 | -4
Cc1ccc(-c2cc(C(=O)NCc3ccco3)c3ccccc3n2)s1 | i | -3 | i | 0 | 16* | -4 | -1 | -5
O=C1NC[C@@H](c2ccccc2)OC(=O)[C@H](Cc2ccc(F)cc2)C/C=C\C[C@H]1CC(=O)N(CCO)Cc1ccccc1 | . | 0 | i | -2 | 4 | 15 | . | .
COc1cccc(CN2CCN(c3ncccn3)CC2)c1 | i | -2 | i | -2 | 36* | 12 | 0 | 113*
Cc1ccccc1OCC(=O)NCC(c1cccs1)N1CCOCC1 (centres undefined) | i | 1 | i | 1 | 18* | 0 | 0 | -3
NC(=S)NN=C1C=CCCC1 | . | . | i | 0 | 19* | 3 | -1 | -1
C=CCN(C(=O)Cn1nc(C)n2c(cc3cc(C)ccc32)c1=O)c1ccccc1 | i | 0 | i | -4 | -2 | -6 | . | .
Cc1c(-c2cccc(NC(=O)c3cccs3)c2)nc2ncccn12 | i | 0 | i | -1 | 15* | 1 | -1 | 7
CCc1noc(C)c1C(=O)Nc1nc(-c2ccccc2)c(C(C)=O)s1 | . | -4 | i | 0 | 35* | 5 | -1 | 9
O=C(O)c1ccc(S(=O)(=O)N2CCC3(CC2)CC(=O)c2ccccc2O3)cc1 | i | 0 | i | 0 | 19* | 1 | 0 | 2
CNCCCN1c2ccccc2CCc2ccccc21 | i | -8 | i | 4 | 31* | 17 | -1 | -7
Cc1csc(SCC(=O)N(C)C2CCS(=O)(=O)C2)n1 (centres undefined) | . | 1 | i | -2 | 3 | 1 | . | .
COc1cc(CNC2CCCC2)cc(Cl)c1OCc1ccc(F)cc1 | i | -5 | i | 6 | 18* | -4 | 0.8* | 4
O=C(COC(=O)COc1ccc(Cl)cc1)NC1CCCCCC1 | . | -1 | i | 0 | -5 | 3 | . | .
Cc1cccc(C)c1NC(=O)COC(=O)CSc1nnc(N)s1 | i | 1 | i | 3 | 1 | 21 | . | .
N=c1sccn1CC(=O)Nc1cccc2ccccc12 | i | 1 | i | -2 | 20* | -9 | 0 | 7
O=C(NC(=O)N1CCN(c2cccc(Cl)c2)CC1)c1ccccc1 | i | -1 | i | 0 | 15* | 3 | 0 | 4
CCOC(=O)c1sc(NC(=O)C2CCCCC2)nc1C | i | -1 | i | 0 | -6 | 5 | . | .
CCc1ccc2c(c1)C(=O)C(=O)N2CCS(=O)(=O)c1ccccc1 | i | -8 | i | -3 | 21* | -23 | -1 | 2
Cn1nnnc1N=N/C(=N/Nc1ccccc1)c1ccccc1 | i | -6 | i | -4 | 16* | -9 | 0 | -4
O=[N+]([O-])c1cc(-c2nnc(Nc3ccc(O)cc3)c3ccccc23)ccc1N1CCOCC1 | i | -3 | i | 0 | 31* | -1 | 0 | 21*
Cc1ccc(OCCC(=O)OCC(=O)NC(=O)c2ccccc2)cc1 | i | 4 | i | -1 | -1 | 11 | . | .
Brc1ccccc1-c1nnc(SCc2nc3ccccc3s2)o1 | 25* | -4 | i | 1 | 16* | 1 | 0 | -3
CC(C)CC(=O)Nc1ccc(C(=O)COC(=O)CN2C(=O)NC3(CCCCC3C)C2=O)cc1 (centres undefined) | . | 3 | i | -3 | 18* | 6 | 0 | 2

Screens from PubChem BioAssay.
